Paper PMC2587418 (Journal of medicinal chemistry, 2008)
Read-outs that look alike come from different tables or passages of the source.

Legend:
[1] = format: in vivo, rat; details: pretreated with 3 (10 mg/kg i.v.)
Method in brief: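 Adult male Sprague-Dawley rats (225–250 g) were pretreated by tail vein with a selective CB1 inverse agonist (10 mg/kg, i.v.) or its vehicle. After 15 min they received the test compound (30 μg/kg, i.v.) and were killed by cervical dislocation at 0.25, 0.5, 1, 2, 4 or 8 h, three rats per time point. Frontal cortex was weighed, homogenised in four volumes MeCN with 0.1% HCO2H, and quantified by LC-MS.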

human CB1 receptors = human CB1 receptors (Homo sapiens, UniProt P21554); assay: CB1 GTPγ35S potency assay; format: biochemical; details: ratio of CB2 Kb to CB1 Kb; fold
[2] = monkey; within 10-20 min after injection; cited from earlier work

Chain of human CB1 receptors (P21554 whole entry): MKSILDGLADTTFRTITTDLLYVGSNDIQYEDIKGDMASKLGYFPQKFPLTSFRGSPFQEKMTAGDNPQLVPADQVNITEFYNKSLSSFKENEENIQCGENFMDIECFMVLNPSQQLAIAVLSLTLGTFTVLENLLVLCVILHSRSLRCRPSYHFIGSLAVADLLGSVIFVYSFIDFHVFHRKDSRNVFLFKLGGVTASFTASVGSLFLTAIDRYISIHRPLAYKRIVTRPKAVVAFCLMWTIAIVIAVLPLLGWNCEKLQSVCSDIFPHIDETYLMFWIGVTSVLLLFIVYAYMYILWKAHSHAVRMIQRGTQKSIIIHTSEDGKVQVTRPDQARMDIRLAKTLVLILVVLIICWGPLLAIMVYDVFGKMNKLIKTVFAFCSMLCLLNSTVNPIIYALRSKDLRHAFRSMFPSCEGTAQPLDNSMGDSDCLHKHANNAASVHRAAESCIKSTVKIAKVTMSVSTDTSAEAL

SMILES | Ligand quantifiability in frontal cerebral cortex ([1]; at 4 h after injection) | CB1 versus CB2 selectivity (human CB1 receptors) | Ligand quantifiability in frontal cerebral cortex ([1]; at 2 h after injection) | Brain standardized uptake value [2]
COc1cccc([C@H]2C[C@@H](N[C@H](C)c3ccccc3)C(=O)N2c2ccc(C(F)(F)F)cc2)c1 [Ligand 8, (3R,5R)-5-(3-Methoxy-phenyl)-3-((R)-1-phenyl-ethylamino)-1-(4-trifluoromethyl-phenyl)-pyrrolidin-2-one] | not quantifiable | – | – | –
COc1cccc([C@H]2C[C@@H](N[C@H](C)c3ccc(F)cc3)C(=O)N2c2ccc(C(F)(F)F)cc2)c1 [Ligand 16, (3R,5R)-3-[(R)-1-(4-Fluoro-phenyl)-ethylamino]-5-(3-methoxy-phenyl)-1-(4-trifluoromethyl-phenyl)-pyrrolidin-2-one] | – | 2,160 | – | –
C[C@@H](N[C@@H]1C[C@H](c2cccc(OCF)c2)N(c2ccc(C(F)(F)F)cc2)C1=O)c1ccccc1 [Ligand 20, (3R,5R)-5-(3-Fluoromethoxy-phenyl)-3-((R)-1-phenyl-ethylamino)-1-(4-trifluoromethyl-phenyl)-pyrrolidin-2-one] | not quantifiable | 3,580 | – | –
C[C@@H](N[C@@H]1C[C@H](c2cccc(OCCF)c2)N(c2ccc(C(F)(F)F)cc2)C1=O)c1ccccc1 [Ligand 22, (3R,5R)-5-[3-(2-Fluoro-ethoxy)-phenyl]-3-((R)-1-phenyl-ethylamino)-1-(4-trifluoromethyl-phenyl)-pyrrolidin-2-one] | – | >19,500 | could not be quantified | –
C[C@@H](N[C@@H]1C[C@H](c2cccc(O[11CH3])c2)N(c2ccc(C(F)(F)F)cc2)C1=O)c1ccccc1 [[^11C]8, [methyl-^11C](3R,5R)-5-(3-methoxy-phenyl)-3-((R)-1-phenyl-ethylamino)-1-(4-trifluoromethyl-phenyl)-pyrrolidin-2-one] | – | – | – | ~600 % SUV
